Measured values taken from ChEMBL document CHEMBL1124727, “Neuronal mapping of the heart with 6-[18F]fluorometaraminol” (1990).

Legend:
Canis familiaris [1] = test: Tissue concentration in dog lung 24 hr after iv administration; format: functional, Canis lupus familiaris
How it was run: (§1)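 Dogs (one to three per time point) received bolus cephalic vein injection of 92–100 μCi ³H tracer in 2.0 mL sterile acetate buffer pH 4.5; sacrificed 30 min or 24 h later by iv sodium pentobarbital. Duplicate organ samples oxidized and liquid-scintillation counted with background/efficiency correction; % kg dose/g ± SEM; heart ratio uses left ventricle/blood.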

Canis familiaris [2] = test: Tissue concentration in dog left ventricle to blood ratio 24 hr after iv administration; format: functional, Canis lupus familiaris; how it was run: as §1
Canis familiaris [3] = test: Tissue concentration in dog heart 24 hr after iv administration; format: functional, Canis lupus familiaris; how it was run: as §1
Canis familiaris [4] = test: Tissue concentration in dog spleen 0.5 hr after iv administration; format: functional, Canis lupus familiaris; how it was run: as §1
Canis familiaris [5] = test: Tissue concentration in dog liver 24 hr after iv administration; format: functional, Canis lupus familiaris; how it was run: as §1
Canis familiaris [6] = test: Tissue concentration in dog blood 24 hr after iv administration; format: functional, Canis lupus familiaris; how it was run: as §1
Canis familiaris [7] = test: (§2) Tissue concentration in dog left ventricle to blood ratio 0.5 hr after iv administration; format: functional, Canis lupus familiaris; how it was run: as §1
Canis familiaris [8] = test: Tissue concentration in dog lung 0.5 hr after iv administration; format: functional, Canis lupus familiaris; how it was run: as §1
Canis familiaris [9] = test: Tissue concentration in dog blood 0.5 hr after iv administration; format: functional, Canis lupus familiaris
How it was run: (§3)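 Dogs given ³H tracer (92–100 μCi) as iv cephalic-vein bolus in 2.0 mL sterile acetate buffer pH 4.5; 1–3 dogs per time point. Killed 30 min (or 24 h) later by iv pentobarbital; duplicate tissue samples oxidized and liquid-scintillation counted with background and efficiency correction. Expressed as % kg dose/g; ratio = left ventricle to blood.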

Canis familiaris [10] = test: Tissue concentration in dog heart 0.5 hr after iv administration; format: functional, Canis lupus familiaris; how it was run: as §1
Canis familiaris [11] = test: Tissue concentration in dog liver 0.5 hr after iv administration; format: functional, Canis lupus familiaris; how it was run: as §3
Canis familiaris [12] = test: Tissue concentration in dog spleen 24 hr after iv administration; format: functional, Canis lupus familiaris; how it was run: as §1
Canis familiaris [13] = test: Tissue concentration in dog thyroid after iv administration; format: functional, Canis lupus familiaris, Thyroid gland
Canis familiaris [14] = test: Tissue concentration in dog heart after iv administration; format: functional, Canis lupus familiaris
Canis familiaris [15] = test: Tissue concentration in dog left ventricle to blood ratio after iv administration; format: functional, Canis lupus familiaris
How it was run: (§4)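 Mongrel dogs (two female, 15.0 and 18.6 kg, 0.45 mCi; two male, 2.0 mCi) given FMR as iv cephalic-vein bolus in 2.0 mL sterile 0.15 M acetate buffer, pH 4.5. Killed 1 h later by iv pentobarbital; tissues washed in saline, blotted, weighed, gamma counted 1 min. Expressed as % kg dose/g, N = 4 (muscle, pancreas, kidney N = 2).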

Canis familiaris [16] = test: Tissue concentration in dog adrenal medulla after iv administration; format: functional, Canis lupus familiaris; how it was run: as §4
Canis familiaris [17] = test: Tissue concentration in dog blood after iv administration; format: functional, Canis lupus familiaris; how it was run: as §4
Canis familiaris [18] = test: Tissue concentration in dog spleen after iv administration; format: functional, Canis lupus familiaris; how it was run: as §4
Canis familiaris [19] = test: Tissue concentration in dog lung after iv administration; format: functional, Canis lupus familiaris; how it was run: as §4
Canis familiaris [20] = test: Tissue concentration in dog liver after iv administration; format: functional, Canis lupus familiaris; how it was run: as §4
Canis familiaris [21] = test: Tissue concentration in dog muscle after iv administration; format: functional, Canis lupus familiaris; how it was run: as §4
Canis familiaris [22] = organism: Canis familiaris; test: Normalized FMR Concentration in anterior wall of heart of phenol treated canine myocardium; format: functional, Canis lupus familiaris
How it was run: (§5)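 Mongrel dogs, LV anterior epicardium (LAD region) painted with 88% phenol in ethanol (v/v); 4–7 days later FMR iv, killed 1 h post by pentobarbital/KCl overdose. LV cut into ~1 cm transverse slices, then radial segments, gamma counted; % kg dose/g normalized to highest-activity segment (atria = 100%). Affected area = mean of three lowest contiguous segments in each of two midbasal slices; controls N = 3, treated N = 5.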

Canis familiaris [23] = test: Tissue concentration of the compound in dog adrenal cortex after iv administration; format: functional, Canis lupus familiaris; how it was run: as §4
Canis familiaris [24] = test: Tissue concentration in dog left atrium after iv administration; format: functional, Canis lupus familiaris, Cardiac atrium; how it was run: as §4
Canis familiaris [25] = test: Tissue concentration in dog kidney after iv administration; format: functional, Canis lupus familiaris; how it was run: as §4
Canis familiaris [26] = organism: Canis familiaris; test: Normalized FMR Concentration in posterior wall of heart of phenol treated canine myocardium; format: functional, Canis lupus familiaris; how it was run: as §5
Canis familiaris [27] = test: Tissue concentration in dog right ventricle after iv administration; format: functional, Canis lupus familiaris, Heart right ventricle; how it was run: as §4
Canis familiaris [28] = test: Tissue concentration in dog pancreas after iv administration; format: functional, Canis lupus familiaris; how it was run: as §4
Canis familiaris [29] = test: Tissue concentration in dog left ventricle after iv administration; format: functional, Canis lupus familiaris, Heart left ventricle; how it was run: as §4
Canis familiaris [30] = test: Tissue concentration in dog right atrium after iv administration; format: functional, Canis lupus familiaris, Cardiac atrium; how it was run: as §4
Rattus norvegicus [31] = organism: Rattus norvegicus; test: Percentage change in thallium-201 in right ventricle of sympathectomized rat, pretreated with 6-hydroxydopamine; format: functional, Heart right ventricle
How it was run: (§6)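 Female Sprague-Dawley rats (200–300 g) given 6-hydroxydopamine HBr 100 mg/kg ip, freshly made in saline, 5 days before tracer; controls got vehicle. Thallium-201 (23–28 μCi) iv via femoral vein; decapitated 90 min later; tissue radioactivity counted; N = 6. Value is % change in treated versus control tissue concentration.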

Rattus norvegicus [32] = organism: Rattus norvegicus; test: Percente change in thallium-201 concentration in left atrium of sympathectomized rat, pretreated with 6-hydroxydopamine; format: functional, Cardiac atrium; how it was run: as §6
Canis familiaris [33] = test: as §2; format: functional, Canis lupus familiaris; how it was run: as §3; remark: listed apart in the source
Rattus norvegicus [34] = organism: Rattus norvegicus; test: Percentage change in thallium-201 in left ventricle of sympathectomized rat, pretreated with 6-hydroxydopamine; format: functional, Heart left ventricle; how it was run: as §6
Rattus norvegicus [35] = organism: Rattus norvegicus; test: Percent change in thallium-201 concentration in right atrium of sympathectomized rat, pretreated with 6-hydroxydopamine; format: functional, Cardiac atrium; how it was run: as §6
Rattus norvegicus [36] = organism: Rattus norvegicus; test: Percentage change in thallium-201 in spleen of sympathectomized rat, pretreated with 6-hydroxydopamine; format: functional; how it was run: as §6
Rattus norvegicus [37] = organism: Rattus norvegicus; test: Percentage change in thallium-201 in blood of sympathectomized rat, pretreated with 6-hydroxydopamine; format: functional; how it was run: as §6

Row | Compound | [3H] concentration (Canis familiaris [1]) [% kg dose g-1] | [3H] concentration (Canis familiaris [2]) | [3H] concentration (Canis familiaris [3]) [% kg dose g-1] | [3H] concentration (Canis familiaris [4]) [% kg dose g-1] | [3H] concentration (Canis familiaris [5]) [% kg dose g-1] | [3H] concentration (Canis familiaris [6]) [% kg dose g-1] | [3H] concentration (Canis familiaris [8]) [% kg dose g-1] | [3H] concentration (Canis familiaris [9]) [% kg dose g-1] | [3H] concentration (Canis familiaris [10]) [% kg dose g-1] | [3H] concentration (Canis familiaris [11]) [% kg dose g-1] | [3H] concentration (Canis familiaris [12]) [% kg dose g-1] | [3H] concentration (Canis familiaris [16]) [% kg dose g-1] | [3H] concentration (Canis familiaris [17]) [% kg dose g-1] | [3H] concentration (Canis familiaris [18]) [% kg dose g-1] | [3H] concentration (Canis familiaris [19]) [% kg dose g-1] | [3H] concentration (Canis familiaris [20]) [% kg dose g-1] | other results
1 | C[C@H](N)[C@H](O)c1cccc(O)c1 (stereo in doubt; form 1) [METARAMINOL] | 0.03 | 74 | 0.59 | 0.81 | 0.13 | 0.008 | 0.2 | 0.03 | 0.55 | 0.42 | 0.5 | – | – | – | – | – | [3H] concentration (Canis familiaris [7]): 18
2 | CC(N)C(O)c1cc(O)ccc1I (stereo not drawn) | – | – | – | – | – | – | – | – | – | – | – | 0.2 | 0.05 | 0.08 | 0.26 | 0.49 | [3H] concentration (Canis familiaris [13]): 0.06 % kg dose g-1; [3H] concentration (Canis familiaris [14]): 0.05 % kg dose g-1; [3H] concentration (Canis familiaris [15]): 1 % kg dose g-1
3 | CC(N)C(O)c1cc(O)ccc1F (stereo not drawn) | – | – | – | – | – | – | – | – | – | – | – | 9.89 | 0.04 | 0.69 | 0.26 | 0.33 | [3H] concentration (Canis familiaris [21]): 0.07 % kg dose g-1; [3H] concentration (Canis familiaris [22]): 14.5 % kg dose g-1; [3H] concentration (Canis familiaris [23]): 0.59 % kg dose g-1; [3H] concentration (Canis familiaris [24]): 1.54 % kg dose g-1; [3H] concentration (Canis familiaris [25]): 0.41 % kg dose g-1; [3H] concentration (Canis familiaris [26]): 53.8 % kg dose g-1; [3H] concentration (Canis familiaris [27]): 0.89 % kg dose g-1; [3H] concentration (Canis familiaris [28]): 0.6 % kg dose g-1; [3H] concentration (Canis familiaris [29]): 1.24 % kg dose g-1; [3H] concentration (Canis familiaris [30]): 1.44 % kg dose g-1
4 | [3H][C@](O)(CN)c1ccc(O)c(O)c1 [[3H]NOREPINEPHRINE] | 0.03 | 9 | 0.16 | 0.81 | 0.09 | 0.017 | 0.18 | 0.04 | 0.74 | 0.27 | 0.52 | – | – | – | – | – | Change (Rattus norvegicus [31]): -92%; Change (Rattus norvegicus [32]): -92%; [3H] concentration (Canis familiaris [33]): 19; Change (Rattus norvegicus [34]): -85%; Change (Rattus norvegicus [35]): -94%; Change (Rattus norvegicus [36]): -71%; Change (Rattus norvegicus [37]): -20%
